Assay results: paper PMC10791069 (SLAS discovery : advancing life sciences R & D, 2019)
Like-named read-outs stand apart in the source and are kept apart here.

Legend:
KB 3–1 cells = assay: CellTiter-Glo cytotoxicity qHTS, KB 3-1; assay type: cell-based, human; settings: for cell killing of KB 3–1 cells (in words): 48 hr; for EC50: read-out: EC50 KB 3–1
In short: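 HeLa-derived KB 3–1 cells are seeded at 500 cells/well in 5 μL. Annotated library is tested 8-pt (0.6 nM–46 μM, 1:5) or 11-pt (0.8 nM–46 μM, 1:3); cherry-picks are retested 12-pt, 0.3 nM–46 μM final. Incubate 48 hr at 37 °C, then read CellTiter-Glo luminescence after 10 min at room temperature. Normalize to DMSO and 9.2 μM bortezomib; EC50 from a four-parameter logistic fit.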

CRL-7250 cells = assay: CellTiter-Glo cytotoxicity qHTS, CRL-7250; assay type: cell-based, human; settings: for cell killing of CRL-7250 cells (in words): CellTiter-Glo, 48 hr
In short: (§1)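 CRL-7250 (primary) or HaCat cells are seeded at 500 cells/well in 5 μL medium. Test compound is pin-transferred as an 8-pt series (0.6 nM–46 μM, 1:5) or an 11-pt series (0.8 nM–46 μM, 1:3). Incubate 48 hr at 37 °C and 85% humidity. Add CellTiter-Glo and read luminescence after 10 min at room temperature. Normalize to DMSO (0%) and 9.2 μM bortezomib (−100%); EC50 comes from a four-parameter logistic fit.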

NIH 3T3 cells = assay: CellTiter-Glo cytotoxicity qHTS, NIH 3T3; assay type: cell-based, murine; settings: for cell killing of NIH 3T3 cells (in words): 48 hr; for EC50: read-out: EC50 NIH 3T3; for cell killing of NIH 3T3 compared with cancer cell line KB-3–1 (in words): pan-active outliers, 12 dose-point confirmation
In short: (§2)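 HEK 293 (250 cells/well) or NIH 3T3 (400 cells/well) are seeded in 5 μL. Dosing: annotated library 8-pt (0.6 nM–46 μM) or 11-pt (0.8 nM–46 μM); diversity library 4-pt, mostly 115, 58, 12 and 2.3 μM; cherry-picks confirmed over 12 points, 0.3 nM–46 μM final. Incubate 48 hr at 37 °C, then read CellTiter-Glo luminescence after 10 min. Normalize to DMSO and 9.2 μM bortezomib; EC50 from a four-parameter logistic fit.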

HEK 293 cells = assay: CellTiter-Glo cytotoxicity qHTS, HEK 293; assay type: cell-based, human; settings: for cell killing of HEK 293 cells (in words): 48 hr; for EC50: read-out: EC50 HEK 293; for cell killing of HEK 293 compared with cancer cell line KB-3–1 (in words): pan-active outliers, 12 dose-point confirmation
In short: as §2

[1] = biological target: Photinus pyralis luciferase (Photinus pyralis, UniProt P08659); assay: Firefly luciferase inhibition assay; assay type: biochemical; settings: read-out: EC50 Luciferase; 10 nM Photinus pyralis luciferase, 10 μM ATP, 10 μM D-Luciferin
Photinus pyralis luciferase, sequence (P08659 whole entry): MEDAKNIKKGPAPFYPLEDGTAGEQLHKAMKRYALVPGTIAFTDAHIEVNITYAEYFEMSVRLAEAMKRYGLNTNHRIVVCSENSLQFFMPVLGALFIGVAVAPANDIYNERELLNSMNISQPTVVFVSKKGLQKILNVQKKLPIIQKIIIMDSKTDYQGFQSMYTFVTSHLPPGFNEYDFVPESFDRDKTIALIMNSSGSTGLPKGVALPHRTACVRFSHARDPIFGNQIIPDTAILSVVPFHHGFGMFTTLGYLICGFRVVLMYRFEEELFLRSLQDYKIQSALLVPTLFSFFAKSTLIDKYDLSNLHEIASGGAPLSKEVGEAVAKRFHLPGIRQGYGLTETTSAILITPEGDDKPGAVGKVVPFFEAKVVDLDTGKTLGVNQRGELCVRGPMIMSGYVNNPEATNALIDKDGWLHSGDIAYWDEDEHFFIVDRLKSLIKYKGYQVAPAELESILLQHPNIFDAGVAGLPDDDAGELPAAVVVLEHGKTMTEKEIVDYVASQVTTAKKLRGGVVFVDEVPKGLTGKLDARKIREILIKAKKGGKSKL

[2] = biological target: T1, CTG engineered firefly luciferase (Photuris pensylvanica, UniProt Q27757); assay: CellTiter-Glo luciferase counter-assay; assay type: biochemical; settings: read-out: EC50 CTG Luciferase; cell-free media with CTG and ATP added as substrate
T1 sequence (Q27757 1-545): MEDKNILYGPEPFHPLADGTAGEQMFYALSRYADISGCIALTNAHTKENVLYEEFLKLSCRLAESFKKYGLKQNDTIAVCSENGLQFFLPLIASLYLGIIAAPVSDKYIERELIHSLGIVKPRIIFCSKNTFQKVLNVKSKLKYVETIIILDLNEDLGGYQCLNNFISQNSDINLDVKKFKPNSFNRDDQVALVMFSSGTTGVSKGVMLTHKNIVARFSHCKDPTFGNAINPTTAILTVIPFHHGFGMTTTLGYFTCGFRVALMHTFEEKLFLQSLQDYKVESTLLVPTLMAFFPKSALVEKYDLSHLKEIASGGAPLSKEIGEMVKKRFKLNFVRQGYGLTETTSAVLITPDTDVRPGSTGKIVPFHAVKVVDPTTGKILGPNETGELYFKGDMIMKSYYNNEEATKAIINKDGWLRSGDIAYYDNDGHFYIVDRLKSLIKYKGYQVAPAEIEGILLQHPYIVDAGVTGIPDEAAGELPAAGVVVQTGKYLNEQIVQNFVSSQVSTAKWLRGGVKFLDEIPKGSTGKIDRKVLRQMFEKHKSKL

HEK293 cells = assay: Bright-field microscopy of treated cells; assay type: cell-based, human; settings: 48 hr, at concentrations suggested to be cytotoxic by CTG dose-response data
HaCat cells = assay: CellTiter-Glo cytotoxicity qHTS, HaCat; assay type: cell-based, human
In short: as §1

[3] = CellTiter-Glo, 48 hr incubation

c1cc(-c2cnn3cc(-c4ccc(N5CCNCC5)cc4)cnc23)c2cccnc2c1 [LDN-212854]
cell killing of KB 3–1 cells (in words) (KB 3–1 cells; CellTiter-Glo): complete killing | EC50 (KB 3–1 cells; [3]): 4100 nM | cell killing of CRL-7250 cells (in words) (CRL-7250 cells): no effect | cell killing of NIH 3T3 cells (in words) (NIH 3T3 cells; CellTiter-Glo): no effect | cell killing of HEK 293 cells (in words) (HEK 293 cells; CellTiter-Glo): partial killing | EC50 (HEK 293 cells; [3]): 16400 nM

COc1cccc(-c2ncc3c(n2)OCCN(c2ccccc2)C3=O)c1 [NCGC00413522]
EC50 [1]: 890 nM | EC50 [2]: 26600 nM | cell growth by bright-field microscopy (HEK293 cells): unaffected cell growth

O=C1c2cnc(-c3cc4ccccc4o3)nc2OCCN1c1ccccc1 [NCGC00413607]
EC50 [1]: 80 nM | EC50 [2]: 7300 nM | cell growth by bright-field microscopy (HEK293 cells): unaffected cell growth

O=C(c1ccc(Cl)cc1)N1CCOCC2(CN(Cc3cc(F)cc(F)c3)C2)C1 [NCGC00419015]
EC50 (KB 3–1 cells; [3]): 640 nM | EC50 (NIH 3T3 cells; [3]): 720 nM | EC50 (HEK 293 cells; [3]): 510 nM

Cc1nn2c(c1-c1ccccc1-c1ccccc1)N(CC1CC1)CCC2 [NCGC00420435]
cell killing of NIH 3T3 compared with cancer cell line KB-3–1 (in words) (NIH 3T3 cells): greater cell killing | cell killing of HEK 293 compared with cancer cell line KB-3–1 (in words) (HEK 293 cells): greater cell killing

Cc1nn2c(c1-c1ccccc1Oc1ccccc1)N(Cc1ccccc1O)CCC2 [NCGC00420455]
cell killing of NIH 3T3 compared with cancer cell line KB-3–1 (in words) (NIH 3T3 cells): greater cell killing | cell killing of HEK 293 compared with cancer cell line KB-3–1 (in words) (HEK 293 cells): greater cell killing

Cc1nn2c(c1-c1ccccc1-c1ccccc1)N(Cc1ccc(O)cc1)CCC2 [NCGC00420512]
cell killing of NIH 3T3 compared with cancer cell line KB-3–1 (in words) (NIH 3T3 cells): greater cell killing | cell killing of HEK 293 compared with cancer cell line KB-3–1 (in words) (HEK 293 cells): greater cell killing

O=C(Nc1ccccc1)OC[C@H]1C[C@@H]2CCN1C[C@@H]2c1cc(C2CCCC2)nc(-c2ccncc2)n1 [NCGC00421344]
potency in HEK 293 cell relative to the other two cell lines (NIH 3T3, KB 3–1) (HEK 293 cells; CellTiter-Glo EC50 comparison): > 10 fold

COc1ncc2cc(C(=O)Nc3cc(C(=O)NCc4cccc(Cl)c4)ccc3Cl)c(=O)[nH]c2n1 [TC-S7004]
cell killing of HaCat cells (in words) (HaCat cells; CellTiter-Glo, 48 hr): no effect | cell killing of KB 3–1 cells (in words) (KB 3–1 cells; CellTiter-Glo): complete killing | EC50 (KB 3–1 cells; [3]): 3200 nM | cell killing of CRL-7250 cells (in words) (CRL-7250 cells): no effect | cell killing of NIH 3T3 cells (in words) (NIH 3T3 cells; CellTiter-Glo): no effect | cell killing of HEK 293 cells (in words) (HEK 293 cells; CellTiter-Glo): no effect

CC(C)C[C@H](NC(=O)[C@@H](NC(=O)c1cccc(-c2ccccc2)n1)[C@@H](C)O)B(O)O [delanzomib]
EC50 (HaCat cells; Homo sapiens, HaCaT, 48 h, read-out: EC50 HaCat): 326 nM | EC50 (KB 3–1 cells; Homo sapiens, KB 3-1, 48 h): 186 nM | EC50 (CRL-7250 cells; Homo sapiens, 48 h, read-out: EC50 CRL-7250): 205 nM | EC50 (NIH 3T3 cells; Mus musculus, NIH3T3, 48 h): 82 nM | EC50 (HEK 293 cells; Homo sapiens, HEK293, 48 h): 148 nM
